# According to ChEMBL document CHEMBL2040734, “Benzothiazoles: search for anticancer agents” (2012):
# What was measured:
# Type in all cases: functional
# [1] = test system: LOX IMVI; assay: Cytotoxicity against human LOXIMVI cells assessed as cell growth at 0.1 uM after 48 hrs by sulforhodamine B assay; conditions: read-out: Activity
# [2] = test system: U-251; assay: Cytotoxicity against human U251 cells assessed as cell growth at 1 uM after 48 hrs by sulforhodamine B assay; conditions: U-251, 48 h, read-out: Activity
# [3] = test system: IGROV-1; assay: Cytotoxicity against human IGROV1 cells assessed as cell growth at 0.1 uM after 48 hrs by sulforhodamine B assay; conditions: IGROV-1, 48 h, read-out: Activity
# [4] = test system: UACC-257; assay: Cytotoxicity against human UACC257 cells assessed as cell growth at 1 uM after 48 hrs by sulforhodamine B assay; conditions: UACC-257, 48 h, read-out: Activity
# [5] = test system: LOX IMVI; assay: Cytotoxicity against human LOXIMVI cells assessed as cell growth at 10 uM after 48 hrs by sulforhodamine B assay; conditions: read-out: Activity
# [6] = test system: Malme-3M; assay: Cytotoxicity against human MALME-3M cells assessed as cell growth at 10 uM after 48 hrs by sulforhodamine B assay; conditions: read-out: Activity
# [7] = test system: HL-60(TB); assay: Cytotoxicity against human HL-60(TB) cells assessed as cell growth at 0.1 uM after 48 hrs by sulforhodamine B assay; conditions: HL-60, 48 h, read-out: Activity
# Summary of the method: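 NCI five-dose screen on the HL-60(TB) leukaemia line, grown in RPMI 1640 with 5% FBS and 2 mM L-glutamine and plated for 24 h before dosing. DMSO stocks were diluted in medium. Cells were exposed 48 h at 37 °C, then settled cells were fixed in 16% TCA (final) and stained with SRB, absorbance 515 nm. Percent growth = (Ti−Tz)/(C−Tz)×100, or (Ti−Tz)/Tz×100 when Ti<Tz.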
# [8] = test system: T47D; assay: Cytotoxicity against human T47D cells assessed as cell growth at 1 uM after 48 hrs by sulforhodamine B assay; conditions: read-out: Activity
# [9] = Cytotoxicity against human Hs 578T cells assessed as cell growth at 100 uM after 48 hrs by sulforhodamine B assay; conditions: read-out: Activity
# [10] = test system: SF-268; assay: Cytotoxicity against human SF268 cells assessed as cell growth at 100 uM after 48 hrs by sulforhodamine B assay; conditions: SF-268, 48 h, read-out: Activity
# [11] = test system: COLO 205; assay: Cytotoxicity against human COLO205 cells assessed as cell growth at 10 '-5 M after 48 hrs by sulforhodamine B assay; conditions: COLO 205, 48 h, read-out: Activity
# Summary of the method: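 Primary NCI-60 single-dose screen at 10 µM. Cells were grown in RPMI 1640 with 5% FBS and 2 mM L-glutamine and plated 24 h before drug addition. Compound was solubilized in DMSO, then exposed for 48 h at 37 °C under 5% CO2. Cells were TCA-fixed and stained with SRB, and absorbance was read at 515 nm. Growth was expressed relative to time-zero and untreated controls.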
# [12] = test system: SF-539; assay: Cytotoxicity against human SF539 cells assessed as cell growth at 100 uM after 48 hrs by sulforhodamine B assay; conditions: SF-539, 48 h, read-out: Activity
# [13] = test system: ACHN; assay: Cytotoxicity against human ACHN cells assessed as cell growth at 0.1 uM after 48 hrs by sulforhodamine B assay; conditions: read-out: Activity
# Summary of the method: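 NCI-60 five-dose screen. Cells were grown in RPMI 1640 with 5% FBS and 2 mM L-glutamine and preincubated 24 h. Compound (DMSO stock) was tested at 0.01, 0.1, 1, 10 and 100 µM for 48 h at 37 °C. Cells were fixed in situ with cold TCA (final 10%) and stained with 0.4% SRB. A515 was read, and percent growth was calculated against time-zero and control plates.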
# [14] = test system: SNB-19; assay: Cytotoxicity against human SNB19 cells assessed as cell growth at 1 uM after 48 hrs by sulforhodamine B assay; conditions: SNB-19, 48 h, read-out: Activity
# [15] = test system: UO-31; assay: Cytotoxicity against human UO31 cells assessed as cell growth at 0.1 uM after 48 hrs by sulforhodamine B assay; conditions: UO-31, 48 h, read-out: Activity
# [16] = test system: SR; assay: Cytotoxicity against human SR cells assessed as cell growth at 1 uM after 48 hrs by sulforhodamine B assay; conditions: read-out: Activity
# [17] = test system: HOP-62; assay: Cytotoxicity against human HOP62 cells assessed as cell growth at 0.01 uM after 48 hrs by sulforhodamine B assay; conditions: HOP-62, 48 h, read-out: Activity
# Summary of the method: (§1)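 Five-dose NCI panel run at 0.01, 0.1, 1, 10 and 100 µM. Cells were in RPMI 1640 with 5% FBS and 2 mM L-glutamine, seeded at 5000–40,000 cells/well and pre-incubated 24 h. Drug was diluted from a DMSO stock into medium with 50 µg/ml gentamicin. Exposure was 48 h at 37 °C, 5% CO2. Cells were fixed with cold TCA and stained with 0.4% SRB, read at 515 nm. Percent growth came from time-zero, control and test absorbances.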
# [18] = test system: OVCAR-5; assay: Cytotoxicity against human OVCAR5 cells assessed as cell growth at 0.1 uM after 48 hrs by sulforhodamine B assay; conditions: OVCAR-5, 48 h, read-out: Activity
# [19] = test system: HCC 2998; assay: Cytotoxicity against human HCC2998 cells assessed as cell growth at 100 uM after 48 hrs by sulforhodamine B assay; conditions: HCC 2998, 48 h, read-out: Activity; summary of the method: as §1
# [20] = test system: MCF7; assay: Cytotoxicity against human MCF7 cells assessed as cell growth at 100 uM after 48 hrs by sulforhodamine B assay; conditions: MCF7, 48 h, read-out: Activity
# [21] = test system: RPMI-8226; assay: Cytotoxicity against human RPMI8226 cells assessed as cell growth at 10 uM after 48 hrs by sulforhodamine B assay; conditions: RPMI-8226, 48 h, read-out: Activity
# [22] = test system: HCC 2998; assay: Cytotoxicity against human HCC2998 cells assessed as cell growth at 0.01 uM after 48 hrs by sulforhodamine B assay; conditions: HCC 2998, 48 h, read-out: Activity; summary of the method: as §1
# [23] = test system: IGROV-1; assay: Cytotoxicity against human IGROV1 cells assessed as cell growth at 100 uM after 48 hrs by sulforhodamine B assay; conditions: IGROV-1, 48 h, read-out: Activity
# [24] = test system: M14; assay: Growth inhibition of human M14 cells after 48 hrs by sulforhodamine B assay; conditions: M14, 48 h
# Summary of the method: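 Adherent NCI-60 lines were grown in RPMI 1640 with 5% FBS and 2 mM L-glutamine, plated at 5000–40,000 cells/well and preincubated 24 h. They were then exposed to five concentrations (0.01–100 µM, from a DMSO stock) for 48 h at 37 °C, 5% CO2. Cells were fixed with cold TCA (10% final, 60 min, 4 °C) and stained with 0.4% SRB. Dye was solubilized in 10 mM Tris base and A515 read. GI50 was derived from time-zero, control and treated absorbances.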
# [25] = test system: SF-295; assay: Cytotoxicity against human SF295 cells assessed as cell growth at 0.1 uM after 48 hrs by sulforhodamine B assay; conditions: SF-295, 48 h, read-out: Activity
# [26] = test system: NCI-H23; assay: Cytotoxicity against human NCI-H23 cells assessed as cell growth at 1 uM after 48 hrs by sulforhodamine B assay; conditions: NCI-H23, 48 h, read-out: Activity
# [27] = test system: PC-3; assay: Cytotoxicity against human PC3 cells assessed as cell growth at 100 uM after 48 hrs by sulforhodamine B assay; conditions: PC-3, 48 h, read-out: Activity
Compound,growth at 0.1 µM [1],growth at 1 µM [2],growth at 0.1 µM [3],growth at 1 µM [4],growth at 10 µM [5],growth at 10 µM [6],growth at 0.1 µM [7],growth at 1 µM [8],growth at 100 µM [9],growth at 100 µM [10],growth at 10 µM [11],growth at 100 µM [12],growth at 0.1 µM [13],growth at 1 µM [14],growth at 0.1 µM [15],growth at 1 µM [16],growth at 0.01 µM [17],growth at 0.1 µM [18],growth at 100 µM [19],growth at 100 µM [20],further results
Cc1ccc2nc(Nc3c(C)cccc3C)sc2c1,93%,80%,108%,83%,23%,45%,106%,75%,27%,34%,32.2%,48%,105%,61%,97%,19%,109%,106%,62%,46%,growth at 10 µM [21]: 55%; growth at 0.01 µM [22]: 97%; growth at 100 µM [23]: 33%; LC50 [24]: > 100 µM; TGI [24]: > 100 µM; growth at 0.1 µM [25]: 88%; growth at 1 µM [26]: 79%; growth at 100 µM [27]: 56%
Clc1cccc(Cl)c1Nc1nc2cccc(Cl)c2s1,89%,68%,103%,68%,-83%,-84%,103%,46%,-17%,-56%,-90%,-57%,98%,68%,56%,51%,104%,92%,-64%,-55%,growth at 10 µM [21]: -19%; growth at 0.01 µM [22]: 92%; growth at 100 µM [23]: -55%; GI50 [24]: 1.46 µM; LC50 [24]: 7.44 µM; TGI [24]: 3.29 µM; growth at 0.1 µM [25]: 82%; growth at 1 µM [26]: 59%; growth at 100 µM [27]: -74%
